Reference: ChEMBL document CHEMBL4038321, “Design, Synthesis, and Pharmacokinetics of a Bone-Targeting Dual-Action Prodrug for the Treatment of Osteoporosis” (J Med Chem, 2017)

How the values were obtained:
Plasma [1] = assay: Drug metabolism in rat plasma assessed as tritium label liberation preincubated with rat plasma followed by bovine bone powder addition measured after 30 mins; type: ADME, cell-free; settings: 0.5 h
How it was run: (§1)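 Tritium-labelled conjugate incubated in rat plasma at 37 °C. At fixed times the incubate was stirred with bovine bone powder to adsorb intact conjugate and any cleaved bisphosphonate. Unbound radioactivity in the supernatant was then counted as liberated label.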

Plasma [2] = assay: Drug metabolism in rat plasma assessed as tritium label liberation preincubated with rat plasma followed by bovine bone powder addition measured after 4 hrs; type: ADME, cell-free; how it was run: as §1
Plasma [3] = assay: Drug metabolism in rat plasma assessed as tritium label liberation preincubated with rat plasma followed by bovine bone powder addition measured after 24 hrs; type: ADME, cell-free; how it was run: as §1
Serum = assay: Drug metabolism in rat serum assessed as tritium label liberation preincubated with bovine bone powder followed by rat serum addition measured after 24 hrs; type: ADME, cell-free
How it was run: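 Tritium-labelled conjugate first bound to bovine bone powder for 30 min in buffer. The powder was filtered, resuspended and incubated in fresh rat serum. Buffer and inactivated serum were run alongside. Tritium liberated after 24 h was measured.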

Rattus norvegicus [4] = assay: Toxicity in Sprague-Dawley rat at 31 uCi, iv administered via tail vein after 6 hrs; type: organism-based; settings: in vivo
How it was run: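 Three female Sprague Dawley rats, about 23 weeks old on arrival, received an IV tail-vein injection of 5 mg/kg conjugate with 31.0 µCi [3H] per rat. Vehicle was 10% Poloxamer 188 adjusted to pH 8.0 with NaHCO3 and diluted 1:1 with PBS. Tolerability was observed over 6 h with blood sampling, and the study ended at 6 h.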

Liver [5] = assay: Drug uptake in Sprague-Dawley rat liver at 31 uCi, iv after 6 hrs by scintillation counting method; type: ADME, organism-based; settings: in vivo
How it was run: (§2)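 Three female Sprague Dawley rats, about 23 weeks old. IV tail-vein dose of 5 mg/kg 3H-conjugate (31.0 µCi/rat) in 10% Poloxamer 188, pH 8.0 with NaHCO3, diluted 1:1 with PBS. Blood was drawn at 0.5 to 6 h. At 6 h tissues, including long bones, were taken and analysed for radioactivity by oxidation and scintillation counting.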

Bone [6] = assay: Drug uptake in Sprague-Dawley rat bone at 31 uCi, iv after 6 hrs by scintillation counting method; type: ADME, organism-based, Bone element; settings: in vivo; how it was run: as §2
Bone [7] = assay: Drug uptake in Sprague-Dawley rat bone at 8.9 uCi, iv administered as bolus dose after 6 hrs; type: ADME, organism-based, Bone element; settings: in vivo
How it was run: (§3)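 Female Sprague Dawley rats, about 13 weeks old, in five groups of three. Single IV tail-vein bolus of mixed 3H-conjugate (8.90 µCi/rat) and 14C-conjugate (1.77 µCi/rat), total dose 5.0 mg/kg. Vehicle was 10% Poloxamer 188, brought to pH 8.0 with NaHCO3, then diluted with an equal volume of PBS. Groups were killed at 6 h, 1, 7, 14 and 28 days. Tissues and femurs were incinerated in a biological oxidizer. Values are % of administered dose, with skeleton taken as 8% of body weight, averaged over three rats.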

Bone [8] = assay: Drug uptake in Sprague-Dawley rat bone at 8.9 uCi, iv administered as bolus dose after 1 day; type: ADME, organism-based, Bone element; settings: in vivo, 24 h; how it was run: as §3
Bone [9] = assay: Drug uptake in Sprague-Dawley rat bone at 8.9 uCi, iv administered as bolus dose after 7 days; type: ADME, organism-based, Bone element; settings: in vivo, 168 h; how it was run: as §3
Bone [10] = assay: Drug uptake in Sprague-Dawley rat bone at 8.9 uCi, iv administered as bolus dose after 14 days; type: ADME, organism-based, Bone element; settings: in vivo, 336 h; how it was run: as §3
Liver [11] = assay: Drug uptake in Sprague-Dawley rat liver at 8.9 uCi, iv administered as bolus dose after 6 hrs; type: ADME, organism-based; settings: in vivo; how it was run: as §3
Liver [12] = assay: Drug uptake in Sprague-Dawley rat liver at 8.9 uCi, iv administered as bolus dose after 1 day; type: ADME, organism-based; settings: in vivo, 24 h; how it was run: as §3
Liver [13] = assay: Drug uptake in Sprague-Dawley rat liver at 8.9 uCi, iv administered as bolus dose after 7 days; type: ADME, organism-based; settings: in vivo, 168 h; how it was run: as §3
Liver [14] = assay: Drug uptake in Sprague-Dawley rat liver at 8.9 uCi, iv administered as bolus dose after 14 days; type: ADME, organism-based; settings: in vivo, 336 h; how it was run: as §3
Spleen [15] = assay: Drug uptake in Sprague-Dawley rat spleen at 8.9 uCi, iv administered as bolus dose after 6 hrs; type: ADME, organism-based; settings: in vivo
How it was run: (§4)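 Female Sprague Dawley rats, about 13 weeks old on arrival, in five groups of three. Single IV tail-vein bolus of mixed [3H]- and [14C]-labelled conjugate (8.90 and 1.77 µCi/rat), total 5.0 mg/kg. Vehicle was 10% Poloxamer 188 adjusted to pH 8.0 with NaHCO3, then diluted with an equal volume of PBS. Groups killed at 6 h, 1, 7, 14 and 28 days. Spleen radioactivity measured by oxidizer incineration and reported as percent of administered dose, averaged over three rats.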

Spleen [16] = assay: Drug uptake in Sprague-Dawley rat spleen at 8.9 uCi, iv administered as bolus dose after 1 day; type: ADME, organism-based; settings: in vivo, 24 h; how it was run: as §4
Spleen [17] = assay: Drug uptake in Sprague-Dawley rat spleen at 8.9 uCi, iv administered as bolus dose after 7 days; type: ADME, organism-based; settings: in vivo, 168 h; how it was run: as §4
Spleen [18] = assay: Drug uptake in Sprague-Dawley rat spleen at 8.9 uCi, iv administered as bolus dose after 14 days; type: ADME, organism-based; settings: in vivo, 336 h; how it was run: as §4
Kidney [19] = assay: Drug uptake in Sprague-Dawley rat kidney at 8.9 uCi, iv administered as bolus dose after 6 hrs; type: ADME, organism-based; settings: in vivo; how it was run: as §3
Kidney [20] = assay: Drug uptake in Sprague-Dawley rat kidney at 8.9 uCi, iv administered as bolus dose after 1 day; type: ADME, organism-based; settings: in vivo, 24 h; how it was run: as §3
Kidney [21] = assay: Drug uptake in Sprague-Dawley rat kidney at 8.9 uCi, iv administered as bolus dose after 7 days; type: ADME, organism-based; settings: in vivo, 168 h; how it was run: as §3
Kidney [22] = assay: Drug uptake in Sprague-Dawley rat kidney at 8.9 uCi, iv administered as bolus dose after 14 days; type: ADME, organism-based; settings: in vivo, 336 h; how it was run: as §3
Heart [23] = assay: Drug uptake in Sprague-Dawley rat heart at 8.9 uCi, iv administered as bolus dose after 6 hrs; type: ADME, organism-based; settings: in vivo; how it was run: as §3
Heart [24] = assay: Drug uptake in Sprague-Dawley rat heart at 8.9 uCi, iv administered as bolus dose after 1 day; type: ADME, organism-based; settings: in vivo, 24 h; how it was run: as §3
Heart [25] = assay: Drug uptake in Sprague-Dawley rat heart at 8.9 uCi, iv administered as bolus dose after 7 days; type: ADME, organism-based; settings: in vivo, 168 h; how it was run: as §3
Brain [26] = assay: Drug uptake in Sprague-Dawley rat brain at 8.9 uCi, iv administered as bolus dose after 6 hrs; type: ADME, organism-based; settings: in vivo; how it was run: as §3
Brain [27] = assay: Drug uptake in Sprague-Dawley rat brain at 8.9 uCi, iv administered as bolus dose after 1 day; type: ADME, organism-based; settings: in vivo, 24 h; how it was run: as §3
[28] = Drug metabolism in rat plasma at 100 uM measured after 24 hrs by HPLC analysis; type: ADME, cell-free; settings: read-out: Drug metabolism
How it was run: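 Conjugate incubated in rat plasma at 37 °C for 24 h and compared with inactivated control plasma. Aliquots were taken at 0, 1, 2, 4 and 24 h and quenched with methanol containing 1.0 M HCl, then centrifuged. Remaining conjugate in the supernatant was quantified by reverse-phase HPLC with UV detection at 254 nm.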

Bone [29] = assay: Drug uptake in Sprague-Dawley rat bone at 8.9 uCi, iv administered as bolus dose after 28 days; type: ADME, organism-based, Bone element; settings: in vivo, 672 h; how it was run: as §3
Liver [30] = assay: Drug uptake in Sprague-Dawley rat liver at 8.9 uCi, iv administered as bolus dose after 28 days; type: ADME, organism-based; settings: in vivo, 672 h; how it was run: as §3
Spleen [31] = assay: Drug uptake in Sprague-Dawley rat spleen at 8.9 uCi, iv administered as bolus dose after 28 days; type: ADME, organism-based; settings: in vivo, 672 h; how it was run: as §4
Kidney [32] = assay: Drug uptake in Sprague-Dawley rat kidney at 8.9 uCi, iv administered as bolus dose after 28 days; type: ADME, organism-based; settings: in vivo, 672 h; how it was run: as §3
Rattus norvegicus [33] = assay: Toxicity in Sprague-Dawley rat assessed as behavioral change at 8.9 uCi, iv administered as bolus dose after 28 dyas; type: organism-based; settings: in vivo
How it was run: (§5)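 Same dual-label study: female Sprague Dawley rats got one IV tail-vein bolus of [3H] (8.90 µCi) plus [14C] (1.77 µCi) conjugate, total 5.0 mg/kg, in Poloxamer 188/PBS vehicle at pH 8.0. Groups of three were sacrificed up to 28 days after dosing.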

Rattus norvegicus [34] = assay: Toxicity in Sprague-Dawley rat assessed as unusual reaction at 8.9 uCi, iv administered as bolus dose after 28 dyas; type: organism-based; settings: in vivo; how it was run: as §5

**Q.** Which Drug metabolism (Plasma [1]) does the source give for `[3H]c1ccc(C(F)(F)[C@@H](/C=C/[C@H]2CCC(=O)N2CCCCCCC(=O)OCC)OC(=O)Cc2ccc(COC(=O)N[C@@H](CC(C)C)C(=O)N[C@@H](CCCNC(=N)N)C(=O)Nc3ccc(COC(=O)NCCCC(O)(P(=O)(O)O)P(=O)(O)O)cc3)cc2)cc1` here?
**A.** Its Drug metabolism is 27%.

**Q.** What about the Drug metabolism (Plasma [2]) of the same compound?
**A.** The Drug metabolism was 44%.

**Q.** And the Drug metabolism (Plasma [3])?
**A.** The Drug metabolism was 53%.

**Q.** What about the Drug metabolism (Serum) of the same compound?
**A.** Its Drug metabolism is < 3%.

**Q.** And the Activity (Rattus norvegicus [4])?
**A.** Its Activity is “Toxic”.

**Q.** And the Drug uptake (Liver [5])?
**A.** The Drug uptake was “Active”.

**Q.** And the Drug uptake (Bone [6])?
**A.** The Drug uptake was 2.5 %ID.

**Q.** And the Drug uptake (Bone [7])?
**A.** The Drug uptake was 2.1 %ID.

**Q.** What about the Drug uptake (Bone [8]) of the same compound?
**A.** Its Drug uptake is 2.12 %ID.

**Q.** What about the Drug uptake (Bone [9]) of the same compound?
**A.** Its Drug uptake is 1.3 %ID.

**Q.** And the Drug uptake (Bone [10])?
**A.** The Drug uptake was 0.8 %ID.

**Q.** And the Drug uptake (Liver [11])?
**A.** The Drug uptake was 8.95 %ID.

**Q.** What about the Drug uptake (Liver [12]) of the same compound?
**A.** The Drug uptake was 2.33 %ID.

**Q.** What about the Drug uptake (Liver [13]) of the same compound?
**A.** The Drug uptake was 0.48 %ID.

**Q.** And the Drug uptake (Liver [14])?
**A.** Its Drug uptake is 0.3 %ID.

**Q.** And the Drug uptake (Spleen [15])?
**A.** The Drug uptake was 0.35 %ID.

**Q.** And the Drug uptake (Spleen [16])?
**A.** The Drug uptake was 0.22 %ID.

**Q.** And the Drug uptake (Spleen [17])?
**A.** Its Drug uptake is 0.076 %ID.

**Q.** What about the Drug uptake (Spleen [18]) of the same compound?
**A.** Its Drug uptake is 0.039 %ID.

**Q.** What about the Drug uptake (Kidney [19]) of the same compound?
**A.** Its Drug uptake is 0.21 %ID.

**Q.** What about the Drug uptake (Kidney [20]) of the same compound?
**A.** Its Drug uptake is 0.11 %ID.

**Q.** What about the Drug uptake (Kidney [21]) of the same compound?
**A.** The Drug uptake was 0.053 %ID.

**Q.** What about the Drug uptake (Kidney [22]) of the same compound?
**A.** Its Drug uptake is 0.026 %ID.

**Q.** What about the Drug uptake (Heart [23]) of the same compound?
**A.** Its Drug uptake is 0.025 %ID.

**Q.** What about the Drug uptake (Heart [24]) of the same compound?
**A.** The Drug uptake was 0.021 %ID.

**Q.** What about the Drug uptake (Heart [25]) of the same compound?
**A.** Its Drug uptake is 0.014 %ID.

**Q.** What about the Drug uptake (Brain [26]) of the same compound?
**A.** Its Drug uptake is 0.022 %ID.

**Q.** And the Drug uptake (Brain [27])?
**A.** The Drug uptake was 0.025 %ID.

**Q.** And the metabolised at 24 h, 100 µM [28]?
**A.** Its metabolised at 24 h, 100 µM is 55%.

**Q.** What about the Drug uptake (Bone [29]) of the same compound?
**A.** Its Drug uptake is 0.74 %ID.

**Q.** What about the Drug uptake (Liver [30]) of the same compound?
**A.** Its Drug uptake is 0.08 %ID.

**Q.** And the Drug uptake (Spleen [31])?
**A.** The Drug uptake was 0.037 %ID.

**Q.** What about the Drug uptake (Kidney [32]) of the same compound?
**A.** The Drug uptake was 0.017 %ID.

**Q.** What about the Activity (Rattus norvegicus [33]) of the same compound?
**A.** Its Activity is “Non-Toxic”.

**Q.** What about the Activity (Rattus norvegicus [34]) of the same compound?
**A.** The Activity was “Non-Toxic”.
